Screening results (PubChem BioAssay)
Shown are actives, neighbours in structure and some others; about 2.9% of the full set was active somewhere.
dFosB act – mouse delta FosB homodimer activation; 0.99% of 340,000 active; activation, % at 25 µM; P13346; purified delta FosB, TAMRA-CDK5 oligo fluorescence polarization; percent of positive-control signal above neutral wells; AID 493131;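 active = mean activation above about 17%, with every replicate also reaching it, limit read from the data, passing the limit was not always enough; inconclusive = only one of the two conditions met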
Target sequence (P13346 whole entry, looked up): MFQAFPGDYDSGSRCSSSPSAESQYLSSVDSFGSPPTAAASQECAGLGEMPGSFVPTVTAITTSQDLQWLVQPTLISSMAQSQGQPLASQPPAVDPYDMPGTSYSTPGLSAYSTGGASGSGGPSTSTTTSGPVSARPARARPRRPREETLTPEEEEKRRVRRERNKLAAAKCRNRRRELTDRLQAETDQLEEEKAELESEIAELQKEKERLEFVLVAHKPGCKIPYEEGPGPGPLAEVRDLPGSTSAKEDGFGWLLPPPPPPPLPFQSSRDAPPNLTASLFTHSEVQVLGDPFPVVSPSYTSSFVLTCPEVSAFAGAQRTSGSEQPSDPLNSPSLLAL
CDK5 p35 inh – blocks human CDK5/p35 kinase activity | Q00535+Q15078 | Recombinant CDK5/p35, ADP-Glo luminescence, 60 min | 0.01% of 330,000 active | inhibition, % at 10 µM | AID 488839;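 active = highest replicate inhibition of at least 50% and at least 75% of replicates reaching 50%; inconclusive = only one of the two criteria met; inactive = both criteria failed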
PAX8 reporter – lowers PAX8-driven luciferase in RMG-I cells; RMG-I TPO-luciferase reporter, SteadyGlo, 24 h; inhibition, % at 12.6 µM; 1.2% of 360,000 active; AID 652154;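 active = mean replicate inhibition at least 60% with every replicate also reaching 60%; inconclusive = only one of the two criteria is met; inactive = mean below 60% and not all replicates reaching 60%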;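 note: luciferase light reporting Pax8 driven TPO promoter activity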
Env fusion inh – inhibitors of HIV Env-mediated cell fusion | HeLa-JRFL Env/CEM21 cell fusion, luciferase | inhibition, % at 12.3 µM | 1.1% of 360,000 active | AID 651610;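 active = mean replicate inhibition score of at least 50 and every replicate individually at or above 50; inconclusive = only one of the two criteria met; inactive = mean below 50 and not all replicates reaching 50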
Cneo AK release – causes C. neoformans cell lysis | 0.2% of 360,000 active | AID 651654 | adenylate kinase release luminescence, 4 h; normalised: neutral wells 0, clomiphene wells 100 | lysis activity, % at 15 µM;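 active = mean lysis activity across replicates of at least 80%, whatever share of replicates individually reach that level; inactive = mean lysis activity below 80%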
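Material – Cryptococcus neoformans yeast cells · Quantity – 5 × 10^6 yeast cells/mL · Buffer or medium – YPD medium · Compound – single dose · Timing – 4 h static compound exposure, 37 °C, read 1 h post-reagent · Signal – adenylate kinase release luminescence · Read-out basis – lysis from increased AK signal · Benchmarks – Clomiphene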
INS-1E GSIS act – primary screen for activators of insulin secretion dependent on glucose, INS-1E cells, GLuc reporter luminescence | activation, % at 16.6 µM | INS-1E GLuc reporter insulin secretion, 2-3 h | 0.61% of 370,000 active | AID 743287;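 active = lowest replicate activation of at least 40%, so every replicate reaches that level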
Large screens that a line does not name were inactive; ! = not confirmed by another sample; [ ] = another dose, or the depositor's remark.

C[C@@H]1CN([C@@H](C)CO)C(=O)c2cc(NC(=O)Nc3ccc(C(F)(F)F)cc3)ccc2O[C@@H](C)CCCCO[C@H]1CN(C)Cc1ccccc1	PAX8 reporter 66 (no result: dFosB act, CDK5 p35 inh)
CCS(=O)(=O)NCC[C@@H]1CC[C@@H](NC(=O)C2CCCC2)[C@H](CO)O1	none (no result: dFosB act, CDK5 p35 inh)
Cc1noc(C)c1S(=O)(=O)N(C)C[C@@H]1OCc2ccccc2-c2c(n(C)c3ccccc23)C(=O)N([C@H](C)CO)C[C@@H]1C	none (no result: dFosB act, CDK5 p35 inh)
O=[N+]([O-])c1cc2c(ccc3occc32)o1	PAX8 reporter 107 (no result: dFosB act, CDK5 p35 inh, Cneo AK release)
C[C@@]12C(=O)Nc3ccc(F)cc3C(=O)N1[C@H]1c3cc(Br)ccc3OC[C@@H]1[C@@H]2c1ccccc1	Env fusion inh 57
Cc1ccccc1CSc1nnnn1-c1ccc(C(N)=O)cc1	none
COc1ccc(CN2CC3(CCN(C(=O)Cc4ccccc4)CC3)c3c([nH]c4cc(OC)ccc34)[C@H]2CO)cc1	none (no result: dFosB act, CDK5 p35 inh, Env fusion inh, Cneo AK release)
CCCc1[nH]nc2c1C(Cc1ccccc1)C(C#N)=C(N)O2 (stereo not given)	Env fusion inh 63.7 (no result: PAX8 reporter)
CCCN1[C@H](C(=O)NCCCN(C)C)[C@@H](CO)[C@@H]2Cn3c(ccc(C4=CCCCC4)c3=O)[C@@H]21	none (no result: dFosB act, CDK5 p35 inh, Env fusion inh)
O=C1Nc2cc(C(=O)NCCCN3CCCC3)ccc2S/C1=C/c1ccccc1F	none
COc1ccc(NC(=O)c2ccccc2NC(=O)c2ccco2)c(OC)c1	none (no result: PAX8 reporter, Env fusion inh, INS-1E GSIS act)
O=C(Nc1ccccc1C(=O)NC(Cc1ccccc1)C(=O)O)c1ccccc1 (stereo not given)	none
CCCCC[C@@H](C)N1C[C@H](COCc2ccccc2)Oc2cc(N3CC[C@@H](N(C)C)C3)ccc2S1(=O)=O	PAX8 reporter 84 (no result: dFosB act, CDK5 p35 inh, Env fusion inh, Cneo AK release)
O=C(C[n+]1cc(-c2ccc(Cl)cc2)n2c1CCC2)N1c2ccccc2Sc2ccccc21	PAX8 reporter 70.0
Cn1cc(Br)c(C(=O)NNC(=O)c2ccccc2)n1	INS-1E GSIS act 42
C[C@@H]1CCCCO[C@H](CN(C)Cc2ccccc2)[C@H](C)CN([C@@H](C)CO)C(=O)c2cc(NC(=O)Nc3ccc(C(F)(F)F)cc3)ccc2O1	PAX8 reporter 115 (no result: dFosB act, CDK5 p35 inh)
CN(C[C@H](Cc1ccccc1)N(C[C@H](Cc1ccccc1)N(CCc1cc(C(F)(F)F)cc(C(F)(F)F)c1)N=O)N=O)N=O	Env fusion inh 56
CC(C)C#Cc1ccc2c(c1)O[C@H](CN(C)C(=O)C1CC1)[C@@H](C)CN([C@@H](C)CO)S2(=O)=O	none (no result: dFosB act, CDK5 p35 inh, PAX8 reporter)
CC1CN(S(=O)(=O)c2cc(C(=O)NCc3ccncc3)ccc2Cl)CC(C)O1 (stereo not given)	none (no result: Env fusion inh)
CC[C@@]1(C(=O)OC)N[C@H](CN(C)C(=O)Nc2ccc(OC)cc2)[C@@H]2C(=O)N(Cc3ccccc3)C(=O)[C@@H]21	Env fusion inh 70
C[C@H]1CCCCO[C@H](CN(C)C)[C@@H](C)CN([C@@H](C)CO)C(=O)c2cc(NC(=O)CCCCCC(=O)Nc3ccccc3N)ccc2O1	none (no result: dFosB act, CDK5 p35 inh)
C[C@H](O)C#Cc1ccc2c(c1)O[C@H](CN(C)C)[C@H](C)CN([C@H](C)CO)S2(=O)=O	none (no result: dFosB act, CDK5 p35 inh)
CCCCCNC(=O)C(c1ccc(OC)cc1)n1c(=O)c(-c2cc3ccccc3[nH]2)nc2ccccc21 (stereo not given)	none (no result: dFosB act, CDK5 p35 inh, Cneo AK release)
O=C(C[C@H]1CC[C@H](NC(=O)Nc2ccc(C(F)(F)F)cc2)[C@H](CO)O1)NCc1cccc(F)c1	Cneo AK release 91 (no result: dFosB act, CDK5 p35 inh)
Cc1cccc(C)c1NC(=O)Cn1c(=O)c2cccn2c2ccccc21	dFosB act 29
CO[C@@H]1CN(C)C(=O)c2cc(NC(C)=O)ccc2OC[C@@H](C)N(Cc2ccccc2F)C[C@H]1C	none (no result: dFosB act, CDK5 p35 inh, PAX8 reporter)
CCCCN1CC(COCc2ccccc2)Oc2cccc(OCCN3C(=O)[C@@H]4[C@H](C3=O)C3C=C[C@H]4C3)c2S1(=O)=O (stereo not given in full)	PAX8 reporter 85 (no result: INS-1E GSIS act)
O=C(c1ccccc1)N1CC2(C1)[C@H](c1ccccc1)[C@H](CO)N2C(=O)CC1CC1	none (no result: dFosB act, CDK5 p35 inh, PAX8 reporter, Env fusion inh, Cneo AK release)
CC1(C)C2CCC1(C)C(OCCNCCOC(=O)Nc1ccccc1)C2 (stereo not given)	Env fusion inh 69
CNC[C@@H]1Oc2ccc(NC(=O)CCN3CCOCC3)cc2C(=O)N([C@@H](C)CO)C[C@@H]1C	none (no result: dFosB act, CDK5 p35 inh)
Cc1ccc(S(=O)(=O)Nc2ccc3c(c2)C(=O)N([C@H](C)CO)C[C@H](C)[C@@H](CN(C)Cc2ccccc2)O3)cc1	Cneo AK release 100!
Cc1ccc(CNC(=O)C(=O)NCC2OCCN2C(=O)c2ccc3c(c2)OCO3)cc1 (stereo not given)	dFosB act 16.9
COC(=O)[C@]1(C)N[C@H](CN(C)C(=O)Nc2ccc(Cl)cc2)[C@@H]2C(=O)N(Cc3ccccc3)C(=O)[C@@H]21	Env fusion inh 79
Cc1n[nH]c(C)c1S(=O)(=O)N(CC(=O)NC1CCCC1)c1ccc(C(C)C)cc1	Env fusion inh 86
COc1ccccc1C#Cc1ccc([C@@H]2[C@@H](C#N)N(C(=O)C3CCCCC3)[C@H]2CO)cc1	PAX8 reporter 89 (no result: dFosB act, CDK5 p35 inh)
CCn1c(-c2ccc(C)cc2)nn(CC(=O)NCCc2ccccc2)c1=S	Env fusion inh 76 (no result: Cneo AK release)
CCOc1ccc(-n2c(SCC(=O)Nc3ccc(CC)cc3)nc3n[nH]c(C)c3c2=N)cc1	dFosB act inconclusive (no result: Cneo AK release)
C[C@@H]1CCCCO[C@@H](CN(C)C(=O)Nc2ccc(C(F)(F)F)cc2)[C@@H](C)CN([C@H](C)CO)C(=O)c2cc(NC(=O)Nc3ccc(F)cc3)ccc2O1	none (no result: dFosB act, CDK5 p35 inh, PAX8 reporter, Env fusion inh, Cneo AK release)
CS(=O)(=O)Nc1ccc2c(c1)[C@H]1C[C@@H](CC(=O)NCCN3CCCCC3)O[C@@H](CO)[C@H]1O2	Env fusion inh 66.5[16.7 µM] (no result: dFosB act, CDK5 p35 inh)
N#Cc1ccc(-c2ccc([C@@H]3[C@H](CO)N4CCCCN(S(=O)(=O)c5ccccc5)C[C@@H]34)cc2)cc1	none (no result: dFosB act, CDK5 p35 inh, Env fusion inh)
Cc1ncoc1C(=O)NC1CCCc2c1cnn2-c1ccc(C(C)(C)C)cc1 (stereo not given)	Env fusion inh 56.4
N/C(=N\N=C/c1ccc(F)cc1)N/N=C\c1ccc(F)cc1	dFosB act 26 (no result: INS-1E GSIS act)
COc1ccc(S(=O)(=O)Nc2cccc3c2O[C@H](CN(C)S(=O)(=O)c2cccs2)[C@H](C)CN([C@H](C)CO)C3=O)cc1	none (no result: dFosB act, CDK5 p35 inh, PAX8 reporter)
CCCC#Cc1ccc2c(c1)O[C@@H](CN(C)Cc1cncnc1)[C@H](C)CN([C@@H](C)CO)S2(=O)=O	none (no result: dFosB act, CDK5 p35 inh, PAX8 reporter)
CC1(C)C2CCC1(C)C(OC(=O)c1ccccc1C(=O)O)C2 (stereo not given)	none
CN(C)CCNC(=O)/C(=C/c1ccc(-c2ccc(Cl)cc2)o1)NC(=O)c1ccccc1	dFosB act 20
CC(C)NC(=O)Nc1ccc2c(c1)C(=O)N([C@@H](C)CO)C[C@@H](C)[C@@H](CN(C)C(=O)Nc1ccc(C(F)(F)F)cc1)OCCCC[C@@H](C)O2	Env fusion inh 78.9[16.7 µM] (no result: dFosB act, CDK5 p35 inh)
COc1ccc2[nH]c(=O)c(CN(Cc3nnnn3Cc3ccccc3)CC3CCCO3)cc2c1 (stereo not given)	Env fusion inh 111.6 (no result: PAX8 reporter, INS-1E GSIS act)
